Screening data deposited in PubChem by several laboratories.
This is a sample that favours compounds with a hit; in the whole collection about 1.7% have one here.
RanGTP-Impb inh: inhibitors of RanGTP-importin-beta interaction, primary screen, biochemical, FRET, CFP-Ran, YFP-importin-beta, homogeneous; AID 2216, 2009; inhibition, % (concentration not given with the values); hit rate 1.1% among 300,000; cell-free CFP-Ran/YFP-importin-beta FRET ratio; Ran GTPase (GTP-bound) - importin-beta complex;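 active = more than half of the replicate wells show a fall in the fluorescence ratio signal beyond about 16%, limit read from the data, passing the limit was not always enough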;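 also: 0% = DMSO wells and 100% = Ran loaded with GDP instead of GTP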
Runt-SMMHC FRET: inhibitors of RUNX1 Runt–CBFb-SMMHC binding, primary screen, biochemical, FRET, Cerulean-Runt, Venus-CBFb-SMMHC, uHTS | Cerulean-Runt/Venus-CBFb-SMMHC FRET ratio 530/480, 1 h | inhibition, % at 20 µM | hit rate 0.74% among 220,000 | AID 1434, 2008;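 active = mean inhibition across duplicate retests at 20 µM reaching about 50%, limit read from the data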;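 also: 0% = DMSO wells and 100% = wells with excess untagged CBFb-SMMHC; inhibitors lower the FRET ratio by blocking Runt binding to CBFb-SMMHC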
Runt-CBFb FRET: inhibitors of RUNX1 Runt–CBFb binding, primary screen, biochemical, FRET, Cerulean-Runt, Venus-CBFb, uHTS | Runt-related transcription factor 1 (Homo sapiens) + Core-binding factor subunit beta … | Cerulean-Runt/Venus-CBFb FRET ratio 530/480, 1 h | inhibition, % at 20 µM | hit rate 0.46% among 220,000;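 active = inhibition over about 50% at 20 µM in the single-dose screen, limit read from the data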;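 also: 0% = DMSO wells and 100% = excess unlabeled CBFb competitor control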
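System: Cerulean-labeled Runt domain protein | Quantity: 100 nM of each labeled protein | Schedule: 1 h compound exposure, room temperature | Detection: Fluorescence energy transfer, 422 nm excitation, 530/480 nm emission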
Hck-Nef inh: inhibitors of Nef-activated human Hck kinase, primary screen, biochemical, Z-Lyte FRET, 384-well, Hck-YEEI. Recombinant Hck-YEEI plus Nef, Z-Lyte FRET kinase assay. inhibition, % at 20 µM. hit rate 0.68% among 220,000. AID 463187, 2010;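 active = Hck-Nef kinase inhibition above about 50%, limit read from the data; inactive = inhibition below that limit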;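 also: 0% = DMSO with Hck plus Nef and 100% = Hck alone without Nef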
Target sequence (P08631 whole entry, looked up): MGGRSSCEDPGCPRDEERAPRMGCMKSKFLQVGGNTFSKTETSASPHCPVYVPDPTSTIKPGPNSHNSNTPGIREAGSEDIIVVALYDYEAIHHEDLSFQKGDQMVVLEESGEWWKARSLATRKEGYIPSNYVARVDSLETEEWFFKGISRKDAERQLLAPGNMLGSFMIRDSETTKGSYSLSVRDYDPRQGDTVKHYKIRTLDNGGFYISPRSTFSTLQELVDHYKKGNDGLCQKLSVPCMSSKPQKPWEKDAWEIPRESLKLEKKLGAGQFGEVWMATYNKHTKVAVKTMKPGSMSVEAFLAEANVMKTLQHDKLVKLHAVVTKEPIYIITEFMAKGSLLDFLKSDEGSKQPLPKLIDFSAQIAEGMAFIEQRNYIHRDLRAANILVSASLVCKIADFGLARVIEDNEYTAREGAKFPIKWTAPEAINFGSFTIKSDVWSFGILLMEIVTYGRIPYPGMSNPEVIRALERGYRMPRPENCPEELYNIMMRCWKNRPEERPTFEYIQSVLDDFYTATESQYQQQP
Active calls of the source: *; ? = inconclusive; / = no result shown.

SMILES	RanGTP-Impb inh	Runt-SMMHC FRET	Runt-CBFb FRET	Hck-Nef inh
Cc1ccc(N2C(=O)NC(=O)/C(=C/C=C/c3ccco3)C2=O)cc1	-4	-22	10	8
S=P(Nn1cnnc1)(c1ccc(Br)cc1)c1ccc(Br)cc1	4	-2	-1	15
O=C(N/N=C/c1c(O)n(Cc2ccc(F)cc2)c(=S)[nH]c1=O)c1ccncc1	10	84*	69*	-53
Cc1ccc(OP(=O)(NC(C)c2ccccc2)Oc2ccc(C)cc2)cc1 (stereo unspecified)	8	-7	-5	18
COCCNC(=O)c1c(N)n(Cc2ccco2)c2nc3ccccc3nc12	90*	42	58*	48
C=CCNC(=O)c1c(N)n(Cc2ccco2)c2nc3ccccc3nc12	77*	42	76*	36
Cc1cc2c(C(C)C)c(O)c(O)c(C=O)c2c(O)c1-c1c(C)cc2c(C(C)C)c(O)c(O)c(C=O)c2c1O	/	-2	3	102*
CP(=O)(O)CN1CCCCC1	5	-1	1	5
CCC(C)n1c(O)c(/C=N/NC(=O)c2ccncc2)c(=O)[nH]c1=S (stereo unspecified)	-2	77*	44	10
O=c1[nH]c(=S)n(Cc2ccc(F)cc2)c(O)c1C=NCCCn1ccnc1	-1	0	0	23
Cc1ccc2c(c1)c(=O)c1c3n2CCN(CC2CO2)C3CC1 (stereo unspecified)	29*	11	4	6
COc1ccc(N2C(=O)NC(=O)/C(=C/c3ccc4c(c3)Cc3ccccc3-4)C2=O)cc1	-2	-14	/	87*
Cc1nn(Cc2ccccc2)c(Cl)c1C(=O)OCC(=O)NCC1CCCO1 (stereo unspecified)	3	-1	1	25
O=c1[nH]c(=O)n(CC2CCCO2)c(O)c1/C=C1\C=Nc2ccccc21 (stereo unspecified)	1	-6	-3	-8
CCn1c(O)c(/C=N/NC(=O)c2ccccc2)c(=O)n(CC)c1=S	11	70*	36	10
O=C(Nc1nccs1)c1c(O)c2c(n(Cc3ccco3)c1=O)CCCC2	4	-2	-1	9
O=C1NC(=O)N(c2ccccc2)C(=O)/C1=C\c1ccc([N+](=O)[O-])o1	-2	8	11	55*
COc1ccc(OCC(=O)N2CCCC(N3CCN(c4ccccc4C)CC3)C2)cc1 (stereo unspecified)	6	/	/	/
CCN(CC)P(=O)(/C=C(\Cl)c1ccccc1)/C=C(\Cl)c1ccccc1	1	0	-2	19
COCCCNC(=O)c1c(NC(=O)c2ccccc2Cl)n(Cc2ccccc2)c2nc3ccccc3nc12	71*	63*	22	6
CCN(CC)c1ccc(CNCCc2ccc(F)cc2)cc1	2	2	0	22
COC(=O)c1ccccc1OP(=O)(c1cccc([N+](=O)[O-])c1)c1cccc([N+](=O)[O-])c1	-1	-1	0	13
O=c1[nH]c(=O)n(Cc2ccccc2)c(O)c1/C=C1\C=Nc2ccccc21	0	93*	39	0
O=C1NC(=O)C(=Cc2csc3ccccc23)C(=O)N1	-2	21	30	-17
CC(C)c1ccc(-n2c(O)c(/C=N/NC(=O)c3ccccc3O)c(=O)[nH]c2=S)cc1	3	59*	21	7
SMILES	RanGTP-Impb inh	Runt-SMMHC FRET	Runt-CBFb FRET	Hck-Nef inh
CC(C)(C)OC(=O)c1c(N)n(Cc2ccco2)c2nc3ccccc3nc12	32*	59*	71*	36
O=C(c1cccc(C(F)(F)F)c1)N1C[C@H]2C[C@@H](C1)c1cccc(=O)n1C2	2	/	/	/
O=C1NC(=O)C(=CN2CCc3ccccc32)C(=O)N1	?	5	4	-12
O=c1[nH]c(=O)n(-c2ccc(F)cc2)c(O)c1C=Nc1ccccc1N1CCCC1	0	-13	-265	-2
CCn1c(O)c(/C=N/NC(=O)c2ccncc2)c(=O)[nH]c1=S	5	82*	28	7
Nc1cc(C(=O)Nc2ccc(Cl)cc2)ccc1N1CC2CC(C1)c1cccc(=O)n1C2 (stereo unspecified)	3	/	/	/
O=C1NC(=O)N(c2ccccc2)C(=O)/C1=C\C=C\c1ccccc1	0	55*	37	14
